Experimental data collected from several papers.
Lines come from different studies, so protocols differ.
MAP3K11: Mitogen-activated protein kinase kinase kinase 11 (MAP3K11, Homo sapiens, UniProt Q16584)
CDKL1: Cyclin-dependent kinase-like 1 (CDKL1, Homo sapiens, UniProt Q00532)

c1cc(CN2CCOCC2)cc(Nc2ncc(C3CC3)c(NCCc3c[nH]cn3)n2)c1
remaining activity (MAP3K11; enzyme activity, inhibitor, radiometric; 1 µM): 27%

CN(C)C1CCN(CC#Cc2nn(C3CCCC3)c3nc(NCc4ccccc4)ncc23)C1 (stereo not drawn)
inhibition (Interleukin-1 receptor-associated kinase 4 (IRAK4, Homo sapiens, UniProt Q9NWZ3); enzyme activity, inhibitor, FRET; 10 µM): 0%

Cc1cc(NC(=O)c2cccc3cc(-c4cccc5[nH]nc(N)c45)ccc23)ccc1F
activity vs control (Hepatocyte growth factor receptor (MET, Homo sapiens, UniProt P08581, D1228N); enzyme activity, inhibitor; 0.1 µM): 120%

NS(=O)(=O)c1ccc(CNc2nc(Nc3cccc(NC(=O)N4CCCC4)c3)ncc2Br)cc1
remaining activity (MAP3K11; enzyme activity, inhibitor, radiometric; 1 µM): 24%

Nc1ncnc2occ(-c3ccc(NC(=O)Nc4cc(C(F)(F)F)ccc4F)cc3)c12
remaining signal (Serine/threonine-protein kinase 36 (STK36, Homo sapiens, UniProt Q9NRP7); cell-free assay, inhibitor; 20 µM): 87%

O=S1(=O)O[C@@H]2[C@H](O)[C@@H](O)[C@H](O)[C@@H](CO)[C@@H]2O1
kinact/KI (Lysosomal alpha-glucosidase (GAA, Homo sapiens, UniProt P10253); enzyme activity, inhibitor; pH 4.8): 1070 M⁻¹ s⁻¹

CCN1CCN(Cc2ccc(NC(=O)c3ccc(C)c(Oc4ccnc5[nH]ccc45)c3)cc2C(F)(F)F)CC1
inhibition (Eukaryotic elongation factor 2 kinase (EEF2K, Homo sapiens, UniProt O00418); target engagement in cells, inhibitor, chemoproteomics; A-375; 50 nM): -13.9%

Cn1c2c(c3ccc(Cl)c(Cl)c31)C(C#N)C1(CCNCC1)NC2=O (racemic)
ΔTm (CDKL1; thermal stability, DSF; 10 µM): 0.9 °C

Cc1cnc(NC2CCOCC2)nc1-n1cnc(C(=O)NC(CN)c2cc(F)cc(Cl)c2)c1 (stereo not drawn)
remaining activity (Hepatocyte growth factor receptor (MET, Homo sapiens, UniProt P08581, Y1230C); enzyme activity, inhibitor, radiometric; 1 µM): 100%

Cn1c2c(c3ccc(Cl)c(Cl)c31)C(C#N)C(C)(C)NC2=O (stereo not drawn)
ΔTm (CDKL1; thermal stability, DSF; 10 µM): 0 °C

NS(=O)(=O)c1ccc(CNc2ccnc(Nc3cccc(CN4CCOCC4)c3)n2)cc1
remaining activity (Serine/threonine-protein kinase ULK1 (ULK1, Homo sapiens, UniProt O75385); enzyme activity, inhibitor, radiometric; 1 µM): 92%

Cn1c2c(c3ccc(Cl)c(Cl)c31)C(C#N)C1(CCCC1)NC2=O (stereo not drawn)
ΔTm (CDKL1; thermal stability, DSF; 10 µM): 0 °C

Cc1ccc(NC(=O)c2ccc(C)c(C(F)(F)F)c2)cc1C#Cc1nn(C2CCC(O)CC2)c2ncnc(N)c12 (stereo not drawn)
remaining signal (Hepatocyte growth factor receptor (MET, Homo sapiens, UniProt P08581); cell-free assay; 10 µM): 133%

NS(=O)(=O)c1ccc(CNc2nc(Nc3cccc(NC(=O)N4CCCC4)c3)ncc2C2CC2)cc1
remaining activity (MAP3K11; enzyme activity, inhibitor, radiometric; 1 µM): 72%

N#CC1c2c([nH]c3c(Cl)c(Cl)ccc23)C(=O)NC12CCCCC2 (racemic)
ΔTm (CDKL1; thermal stability, DSF; 10 µM): 0.2 °C
